Series [1] deals with L1210. In words: Antiproliferative activity against mouse L1210 cells. It is filed as functional, cell-based. The gist of the method:
(§1)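 Suspension cells seeded at 50 × 10³ cells/well with a range of test compound concentrations. Cell number counted with a Coulter counter after 2 days (L1210) or 3 days (Molt4/C8, CEM). IC50 is the concentration that cuts cell growth by 50% versus untreated controls, read from plots of cell number (% of control) against concentration.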

Series [2] deals with Vesicular stomatitis virus. In words: Antiviral activity against in Vesicular stomatitis virus-induced cytopathogenicity in E6SM cells. In kind it is functional.
Series [3] relates to SW-620. In words: Antiproliferative activity against human SW620 cells after 72 hrs by MTT assay. In kind it is functional, cell-based. To be noted: SW-620, 72 h. The gist of the method: (§2)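 Monolayers grown in DMEM with 10% FBS, 2 mM L-glutamine and penicillin/streptomycin at 37 °C, 5% CO2. Seeded at 1 × 10⁴–3 × 10⁴ cells/mL on day 0. Compounds from 0.04 M DMSO stocks added at five 10-fold dilutions (10⁻⁸–10⁻⁴ M final), with matched DMSO controls, for 72 h. MTT added for 4 h, formazan dissolved in DMSO, absorbance read at 570 nm. Percentage growth calculated against time-zero and untreated OD. IC50 is 50% inhibition of proliferation.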

For series [4], the system named is Human alphaherpesvirus 1. The series is described as follows: Antiviral activity against HSV1 KOS-induced cytopathogenicity in E6SM cells. It is filed as functional. Particulars: Human alphaherpesvirus 1, KOS.
Series [5] deals with CCRF-CEM. In words: Antiproliferative activity against human CEM cells. In kind it is functional, cell-based. The gist of the method: as §1
In series [6] the test system is MIA PaCa-2. In words: Antiproliferative activity against human MiaPaCa2 cells after 72 hrs by MTT assay. In kind it is functional, cell-based. Particulars: Homo sapiens, MIA PaCa-2, 72 h; read-out: IC50. The gist of the method: as §2
Series [7] is described as follows: Cytotoxicity against E6SM cells. It is filed as cell-based. Particulars: human. The gist of the method: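 Cells seeded at 5 × 10³ cells/well and exposed to medium containing a range of test compound concentrations. After 3 days at 37 °C, cell morphology examined microscopically. Reported as minimum cytotoxic concentration (MCC), the concentration causing a microscopically detectable alteration of normal cell morphology.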

The test system of series [8] is WI-38. The series is described as follows: Antiproliferative activity against human WI38 cells after 72 hrs by MTT assay. In kind it is functional, cell-based. Particulars: WI-38, 72 h. In short, it runs like this: as §2
Series [9] has as its system Sindbis virus. In words: Antiviral activity against Sindbis virus-induced cytopathogenicity in Vero cells. It is filed as functional.
Series [10] relates to Vesicular stomatitis virus. In words: Antiviral activity against in Vesicular stomatitis virus- induced cytopathogenicity in HeLa cells. It is filed as functional.
The subject of series [11] is MCF7. In words: Antiproliferative activity against human MCF7 cells after 72 hrs by MTT assay. It is filed as functional, cell-based. To be noted: MCF7, 72 h. The gist of the method:
as §2

Series [12] is described as follows: Antiproliferative activity against human Molt4/C8 cells. It is filed as functional, cell-based. To be noted: MOLT-4. The gist of the method:
as §1

Series [13] has as its system HeLa. The series is described as follows: Antiproliferative activity against human HeLa cells after 72 hrs by MTT assay. It is filed as functional, cell-based. The gist of the method:
as §2

Series [14] has as its system Human alphaherpesvirus 2. In words: Antiviral activity against HSV2 G-induced cytopathogenicity in E6SM cells. In kind it is functional. Particulars: Human alphaherpesvirus 2, G.
Series [15] concerns Coxsackievirus B4. The series is described as follows: Antiviral activity against Coxsackie virus B4-induced cytopathogenicity in Vero cells. It is filed as functional. Particulars: Enterovirus B.
The subject of series [16] is Human alphaherpesvirus 1. The series is described as follows: Antiviral activity against HSV1 TK- KOS ACV-induced cytopathogenicity in E6SM cells. In kind it is functional. To be noted: Human alphaherpesvirus 1, KOS.
Series [17] has as its system HEp-2. The series is described as follows: Antiproliferative activity against human Hep2 cells after 72 hrs by MTT assay. It is filed as functional, cell-based. To be noted: HEp-2, 72 h. In short, it runs like this:
as §2

In series [18] the test system is Punta Toro virus. In words: Antiviral activity against Punta Toro virus-induced cytopathogenicity in Vero cells. It is filed as functional.

Values after ≈ are worked out from the molar mass of the structure shown.

The values below come from ChEMBL document CHEMBL1144557, “The novel C-5 aryl, alkenyl, and alkynyl substituted uracil derivatives of L-ascorbic acid: synthesis, cytostatic, and antiviral activity evaluations” (Bioorg Med Chem, 2007).

Take `O=C1O/C(=C(\Br)Cn2c(Br)c(/C=C/Br)c(=O)[nH]c2=O)C(OCc2ccccc2)=C1OCc1ccccc1`: the IC50 in [1] is 32 µM; in series [3], at least 100 µM; in series [5] it was 91 µM; in series [6], 20 µM; in series [8] it was 49 µM; in [11], 15 µM. Also, the IC50 in [12] stood at 110 µM; in series [13] it was 22 µM; in series [17] it was 22 µM. Further, the MIC in [2], in series [4], in series [9], in series [10], in [14] and in series [15] was over 116 µM throughout. For the same compound, the MIC in series [16] and in series [18] was over 116 µM throughout. Besides, in series [7] (read-out: MCC), the MCC came out at 578 µM.

Turning to `O=C1O/C(=C\Cn2cc(-c3ccc(Cl)o3)c(=O)[nH]c2=O)C(OCc2ccccc2)=C1OCc1ccccc1`, the IC50 in series [1] is 165 µM; in [3], over 100 µM; in [5], 162 µM; in [6] it was at least 100 µM; in series [8] it was over 100 µM; in series [11] it was at least 100 µM. For the same compound, the IC50 in [12] was 158 µM; in series [13], at least 100 µM; in [17], over 100 µM. The MIC is 150 µM (≈ 79.9 µg/mL) in series [2]; over 150 µM in series [4]; over 150 µM in [9]; over 150 µM in series [10]; over 150 µM in series [14]; over 150 µM in [15]. For the same compound, the MIC in [16] and in series [18] was over 150 µM throughout. In series [7] (read-out: MCC), the MCC worked out at 752 µM.

Consider `C=Cc1cn(C/C=C2\OC(=O)C(O)=C2O)c(=O)[nH]c1=O`, for which the IC50 in [1] is 309 µM; in series [3] it was over 100 µM; in series [5] it was 284 µM; in series [6], at least 100 µM; in series [8], 36 µM; in series [11], 36 µM. Also, the IC50 in series [12] stood at 309 µM; in [13], 40 µM; in series [17], 46 µM. Besides, the MIC in series [2] is over 144 µM; in series [4], over 144 µM; in series [9] it was over 29 µM; in series [10] it was over 120 µM; in series [14] it was over 144 µM; in [15] it was over 29 µM. Besides, the MIC is over 144 µM in [16] and over 29 µM in series [18]. Also, the MCC in series [7] (read-out: MCC) is 720 µM.

For `O=C1O/C(=C\Cn2cc(/C=C/Br)c(=O)[nH]c2=O)C(OCc2ccccc2)=C1OCc1ccccc1`, the IC50 is 196 µM in [1]; over 100 µM in [3]; 233 µM in series [5]; over 100 µM in [6]; 38 µM in [8]; 40 µM in series [11]. Further, the figures for the IC50 in series [12], in series [13] and in series [17] were at least 200 µM, 45 µM and 40 µM, respectively. For the same compound, the MIC in [2] was 150 µM (≈ 80.6 µg/mL); in series [4] it was over 150 µM; in [9], over 150 µM; in series [10], over 150 µM; in series [14], over 150 µM; in [15], over 150 µM. In addition, the MIC in series [16] and in series [18] was over 150 µM throughout. In addition, the MCC in [7] (read-out: MCC) was 746 µM.

`O=C1O/C(=C\Cn2cc(-c3ccco3)c(=O)[nH]c2=O)C(OCc2ccccc2)=C1OCc1ccccc1`: the half-maximal inhibitory concentration (IC50) in series [1] was found to be 6.8 µM; in [3], 2.4 µM; in [5], 7 µM; in [6] it was 1.6 µM; in series [8], 1.8 µM; in series [11], 2 µM. In addition, the IC50 in [12] was found to be 6.6 µM; in series [13] it was 2 µM; in series [17], 2.2 µM. Moreover, the MIC in [2], in [4], in series [9], in [10], in [14] and in series [15] was over 6.4 µM throughout. Besides, the MIC in series [16] and in [18] was over 6.4 µM throughout. Further, the MCC in [7] (read-out: MCC) came out at 32 µM.

On to `O=C1O/C(=C\Cn2cc(-c3ccc(Br)o3)c(=O)[nH]c2=O)C(OCc2ccccc2)=C1OCc1ccccc1`, for which the 50% inhibitory concentration (IC50) was found to be 115 µM in series [1]; 49 µM in series [3]; 134 µM in series [5]; 27 µM in series [6]; 16 µM in [8]; 29 µM in series [11]. Moreover, the IC50 in series [12] came out at 125 µM; in [13] it was 24 µM; in series [17] it was 28 µM. Also, the MIC in series [2] was 70 µM (≈ 40.4 µg/mL); in series [4], over 70 µM; in series [9], over 70 µM; in series [10], 70 µM (≈ 40.4 µg/mL); in [14] it was over 70 µM; in series [15], over 70 µM. Further, the MIC in [16] and in series [18] was over 70 µM throughout. Besides, the MCC in series [7] (read-out: MCC) was found to be 347 µM.

Regarding `C=C=Cc1cn(C/C=C2\OC(=O)C(OCc3ccccc3)=C2OCc2ccccc2)c(=O)[nH]c1=O`, the IC50 was over 250 µM in series [1]; over 100 µM in [3]; over 250 µM in series [5]; over 100 µM in series [6]; over 100 µM in series [8]; 77 µM in series [11]. Also, the figures for the IC50 in series [12], in series [13] and in series [17] were over 250 µM, over 100 µM and over 100 µM, respectively. In addition, the MIC was 8 µM (≈ 3.76 µg/mL) in series [2]; over 8 µM in [4]; over 200 µM in series [9]; over 40 µM in series [10]; over 8 µM in series [14]; over 200 µM in series [15]. For the same compound, the MIC in [16] was over 8 µM; in [18], over 200 µM. The MCC in series [7] (read-out: MCC) stood at 40 µM.

Regarding `Nc1ncnc2c1ncn2C[C@H](O)CO` [(S)-DHPA], the MIC in series [9] was over 500 µM; in series [10], over 500 µM; in [15], over 500 µM; in [18] it was 300 µM (≈ 62.8 µg/mL).

For the compound `Nc1nc2c(ncn2COCCO)c(=O)[nH]1` [ACYCLOVIR], the MIC was over 500 µM in series [2], 0.48 µM (≈ 0.108 µg/mL) in [4], 0.8 µM (≈ 0.18 µg/mL) in series [14] and 60 µM (≈ 13.5 µg/mL) in [16]. Also, in series [7] (read-out: MIC), the MCC was over 500 µM.

As for `O=c1[nH]c(=O)n([C@H]2C[C@H](O)[C@@H](CO)O2)cc1/C=C/Br` [BRIVUDINE], the MIC was over 500 µM in [2]; 0.48 µM (≈ 0.16 µg/mL) in [4]; over 500 µM in series [9]; over 500 µM in [10]; 300 µM (≈ 99.9 µg/mL) in series [14]; over 500 µM in [15]. For the same compound, the MIC was 300 µM (≈ 99.9 µg/mL) in [16] and over 500 µM in series [18]. Further, the MCC in series [7] (read-out: MIC) was over 500 µM.

For the compound `Nc1nc2c(ncn2COC(CO)CO)c(=O)[nH]1` [GANCICLOVIR], the MIC was over 100 µM in [2], 0.096 µM (≈ 0.0245 µg/mL) in [4], 0.096 µM (≈ 0.0245 µg/mL) in series [14] and 0.8 µM (≈ 0.204 µg/mL) in series [16]. Moreover, the MCC in series [7] (read-out: MIC) was over 100 µM.

On to `NC(=O)c1ncn([C@@H]2O[C@H](CO)[C@@H](O)[C@H]2O)n1` [RIBAVIRIN], for which the MIC was over 500 µM in [2]; 500 µM (≈ 122 µg/mL) in series [4]; 100 µM (≈ 24.4 µg/mL) in series [9]; 100 µM (≈ 24.4 µg/mL) in series [10]; 300 µM (≈ 73.3 µg/mL) in [14]; over 500 µM in series [15]. The MIC in series [16] is 500 µM (≈ 122 µg/mL); in [18] it was 300 µM (≈ 73.3 µg/mL). Also, in [7] (read-out: MIC), the MCC was over 500 µM.
